This passage reports MIC, Ratio and IC50 results from ChEMBL document CHEMBL3259701, “Siderophore receptor-mediated uptake of lactivicin analogues in gram-negative bacteria” (J Med Chem, 2014).

pIC50: −log10 of the molar value. Converted amounts (≈) assume the structure as drawn. Where only a bound is given, the exact number is not on record here.

In assay [1] the test system is Pseudomonas aeruginosa. The assay is described as follows: Antibacterial activity against Pseudomonas aeruginosa PAO1 harboring siderophore receptor pirA and pfeA double mutant in medium containing aztreonam and low-Fe by CLSI broth microdilution method. The class given is functional. On the technique in general: Broth dilution looks for growth in wells or tubes with falling amounts of substance.

The test system of assay [2] is Pseudomonas aeruginosa. The experiment in a line: Antibacterial activity against Pseudomonas aeruginosa PAO1 harboring siderophore receptor pfeA mutant in medium containing aztreonam and low-Fe by CLSI broth microdilution method. The class given is functional.
Assay [3] has as its system Pseudomonas aeruginosa. The experiment in a line: Ratio of MIC for Pseudomonas aeruginosa PAO1 harboring siderophore receptor piuA and pfeA double mutant to MIC for wild type Pseudomonas aeruginosa PAO1 in medium containing aztreonam and low-Fe by CLSI broth microdilution method. The class given is functional.
The subject of assay [4] is Escherichia coli. The assay is described as follows: Antibacterial activity against Escherichia coli DH5alpha expressing beta-lactamase VIM-2 by CLSI broth microdilution method. The assay is classed as functional. Particulars: DH5[alpha].
The test system of assay [5] is Pseudomonas aeruginosa. The assay is described as follows: Ratio of MIC for Pseudomonas aeruginosa PAO1 harboring siderophore receptor fpvA mutant to MIC for wild type Pseudomonas aeruginosa PAO1 in Mueller-Hinton broth medium by CLSI broth microdilution method. The assay is classed as functional. Summed up:
(§1)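 Receptor-deficient PAO1 strain MIC divided by parent PAO1 MIC. Both MICs were obtained by CLSI broth microdilution in standard Mueller Hinton broth. A shift greater than 4× was taken to indicate that the deleted receptor(s) take part in drug uptake.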

Assay [6] deals with Pseudomonas aeruginosa. The assay is described as follows: Ratio of MIC for wild type Pseudomonas aeruginosa PAO1 in MHB medium to MIC for wild type Pseudomonas aeruginosa PAO1 in medium containing low-Fe by CLSI broth microdilution method. The class given is functional. An outline of the steps: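 MICs for wild-type P. aeruginosa PAO1 were determined by CLSI broth microdilution in standard Mueller Hinton broth and, in parallel, in a modified broth depleted of iron to mimic the low-iron in vivo environment. The ratio compares the MIC in standard MHB with the MIC in iron-depleted broth.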

Assay [7] has as its system Pseudomonas aeruginosa. The experiment in a line: Antibacterial activity against Pseudomonas aeruginosa PAO1 harboring siderophore receptor fpvA mutant in medium containing aztreonam and low-Fe by CLSI broth microdilution method. The assay is classed as functional.
Assay [8] has as its system Pseudomonas aeruginosa. The assay is described as follows: Ratio of MIC for Pseudomonas aeruginosa PAO1 harboring siderophore receptor piuA and pirA double mutant to MIC for wild type Pseudomonas aeruginosa PAO1 in medium containing aztreonam and low-Fe by CLSI broth microdilution method. The class given is functional.
The test system of assay [9] is Pseudomonas aeruginosa. The experiment in a line: Ratio of MIC for Pseudomonas aeruginosa PAO1 harboring siderophore receptor piuA, pfeA and pirA mutant in MHB medium to MIC for harboring siderophore receptor piuA, pfeA and pirA mutant in medium containing low-Fe by CLSI broth microdilution method. The class given is functional.
The test system of assay [10] is Pseudomonas aeruginosa. The assay is described as follows: Ratio of MIC for Pseudomonas aeruginosa PAO1 harboring siderophore receptor piuA and fpvA double mutant to MIC for wild type Pseudomonas aeruginosa PAO1 in medium containing aztreonam and low-Fe by CLSI broth microdilution method. The class given is functional.
The subject of assay [11] is Pseudomonas aeruginosa. The assay is described as follows: Antibacterial activity against Pseudomonas aeruginosa PAO1 harboring siderophore receptor piuA, pfeA and pirA mutant in medium containing aztreonam and low-Fe by CLSI broth microdilution method. The assay is classed as functional.
Assay [12] deals with Pseudomonas aeruginosa. The experiment in a line: Antibacterial activity against Pseudomonas aeruginosa PAO1 harboring siderophore receptor pirA mutant in Mueller-Hinton broth medium by CLSI broth microdilution method. The class given is functional. An outline of the steps: (§2)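 MIC by CLSI broth microdilution in standard Mueller Hinton broth. Tested against wild-type P. aeruginosa PAO1 and an isogenic panel lacking one or more siderophore receptors.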

A short description of assay [13]: Displacement of fluorescent Bocillin FL from Pseudomonas aeruginosa PBP2.
Assay [14] concerns Pseudomonas aeruginosa. The assay is described as follows: Ratio of MIC for Pseudomonas aeruginosa PAO1 harboring siderophore receptor piuA, pfeA and pirA mutant to MIC for wild type Pseudomonas aeruginosa PAO1 in Mueller-Hinton broth medium by CLSI broth microdilution method. The assay is classed as functional. An outline of the steps: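 Broth microdilution MIC per CLSI in standard Mueller-Hinton broth, run against wild-type P. aeruginosa PAO1 and isogenic PAO1 strains lacking one or more siderophore receptors. Value is the mutant-strain MIC divided by the PAO1 MIC.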

Assay [15] concerns Pseudomonas aeruginosa. The assay is described as follows: Ratio of MIC for Pseudomonas aeruginosa PAO1 harboring siderophore receptor pirA mutant to MIC for wild type Pseudomonas aeruginosa PAO1 in Mueller-Hinton broth medium by CLSI broth microdilution method. The class given is functional. Summed up:
as §1

The subject of assay [16] is Pseudomonas aeruginosa. The assay is described as follows: Antibacterial activity against Pseudomonas aeruginosa PAO1 in Mueller-Hinton broth medium by CLSI broth microdilution method. The assay is classed as functional. An outline of the steps:
as §2

Assay [17] relates to Pseudomonas aeruginosa. The assay is described as follows: Antibacterial activity against Pseudomonas aeruginosa PAO1 harboring siderophore receptor piuA and fptA double mutant in Mueller-Hinton broth medium by CLSI broth microdilution method. The assay is classed as functional. An outline of the steps: as §2
The test system of assay [18] is Pseudomonas aeruginosa. The experiment in a line: Ratio of MIC for Pseudomonas aeruginosa PAO1 harboring siderophore receptor piuA and fptA double mutant to MIC for wild type Pseudomonas aeruginosa PAO1 in medium containing aztreonam and low-Fe by CLSI broth microdilution method. The class given is functional.
In assay [19] the test system is Pseudomonas aeruginosa. The assay is described as follows: Ratio of MIC for Pseudomonas aeruginosa PAO1 harboring siderophore receptor piuA and pfeA double mutant to MIC for wild type Pseudomonas aeruginosa PAO1 in medium containing low-Fe by CLSI broth microdilution method. The assay is classed as functional. An outline of the steps: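 CLSI broth microdilution MICs in a modified Mueller-Hinton broth depleted of iron to mimic low in vivo iron. Tested against wild-type PAO1 and isogenic siderophore receptor knockout strains. Reported as the knockout-strain MIC divided by the PAO1 MIC in the same iron-depleted medium.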

Assay [20] deals with Pseudomonas aeruginosa. The assay is described as follows: Antibacterial activity against Pseudomonas aeruginosa PAO1 harboring siderophore receptor piuA and fpvA double mutant in medium containing aztreonam and low-Fe by CLSI broth microdilution method. The class given is functional.
The subject of assay [21] is Pseudomonas aeruginosa. The experiment in a line: Ratio of MIC for Pseudomonas aeruginosa PAO1 harboring siderophore receptor fptA mutant in MHB medium to MIC for Pseudomonas aeruginosa PAO1 harboring siderophore receptor fptA mutant in medium containing low-Fe by CLSI broth microdilution method. The class given is functional.
Assay [22] has as its system Pseudomonas aeruginosa. The experiment in a line: Antibacterial activity against Pseudomonas aeruginosa PAO1 harboring siderophore receptor piuA mutant in medium containing aztreonam and low-Fe by CLSI broth microdilution method. The class given is functional.
Assay [23] has as its system Escherichia coli. The experiment in a line: Antibacterial activity against Escherichia coli DH5alpha expressing beta-lactamase CTX-M-15 by CLSI broth microdilution method. The class given is functional. Particulars: DH5[alpha].

Regarding `CC(C)(O/N=C(\C(=O)N[C@H]1CON(C2(C(=O)O)C[C@H](N3C(=O)c4cc(O)c(O)cc4C3=O)C(=O)O2)C1=O)c1csc(N)n1)C(=O)O` (stereo partly drawn), the MIC – broadly, the lowest concentration found to suppress growth – in the assay with Pseudomonas aeruginosa [1] was determined as 4 µg/mL (≈ 6.04 µM); against Pseudomonas aeruginosa [2] it was 4 µg/mL (≈ 6.04 µM); in the assay on Escherichia coli [4], 0.015 µg/mL (≈ 0.0226 µM); with Pseudomonas aeruginosa [7], 2 µg/mL (≈ 3.02 µM); against Pseudomonas aeruginosa [11], 4 µg/mL (≈ 6.04 µM); in the assay on Pseudomonas aeruginosa [12], 0.5 µg/mL (≈ 0.755 µM). For the same molecule, the MIC in the assay on Pseudomonas aeruginosa [16] is 0.5 µg/mL (≈ 0.755 µM); in the assay with Pseudomonas aeruginosa [17] it was 8 µg/mL (≈ 12.1 µM); with Pseudomonas aeruginosa [20], 4 µg/mL (≈ 6.04 µM); in the assay with Pseudomonas aeruginosa [22], 4 µg/mL (≈ 6.04 µM); against Escherichia coli [23], 0.015 µg/mL (≈ 0.0226 µM). Further, the Ratio in the assay with Pseudomonas aeruginosa [3] stood at 1; in the assay with Pseudomonas aeruginosa [5], 32; in the assay with Pseudomonas aeruginosa [6], 16; in the assay with Pseudomonas aeruginosa [8], 1; with Pseudomonas aeruginosa [9], 64; in the assay with Pseudomonas aeruginosa [10] it was 1. The Ratio with Pseudomonas aeruginosa [14] is 32; with Pseudomonas aeruginosa [15], 1; with Pseudomonas aeruginosa [18], 1; in the assay on Pseudomonas aeruginosa [19], “>=4”; with Pseudomonas aeruginosa [21], 64. For the same molecule, the pIC50 (as a rule, the IC50 on a negative log10 scale, so that one unit is a factor of ten) in assay [13] was 5.43.
